Calls of active or inactive are those of the source. The rule behind the calls is not given here.
Columns and labels:
A549 [1] = experiment: Induction of intracellular ROS generation in human A549 cells by DCFDA dye based fluorescence assay relative to control; type: functional, cell-based
In short: (§1)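 Intracellular ROS in A549 cells was measured with the DCFDA probe over 1-100 µM, with paclitaxel as positive control. Readout is fold change in fluorescence intensity relative to untreated control.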

A549 [2] = experiment: Induction of intracellular ROS generation in human A549 cells at 1 uM by DCFDA dye based fluorescence assay relative to control; type: functional; in short: as §1
A549 [3] = experiment: Induction of morphological changes in human A549 cells at 20 uM by phase contrast microscopy; type: functional, cell-based
A549 [4] = experiment: Induction of apoptosis in human A549 cells assessed as induction of nuclear changes with DNA fragmentation at 1 uM by Hoechst 33342 nuclear staining based assay; type: functional, cell-based
In short: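 Hoechst 33342 nuclear staining of treated A549 or A375 cells. Nuclear condensation and fragmentation were examined by fluorescence microscopy against untreated control.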

A549 [5] = experiment: Induction of apoptosis in human A549 cells assessed as increase in caspase-3 levels at 1 uM incubated for 12 hrs by spectrofluorometry; type: functional, cell-based
A-375 = experiment: Induction of apoptosis in human A375 cells assessed as increase in caspase-2 levels at 1 uM incubated for 12 hrs by spectrofluorometry; type: functional, cell-based

`COc1cc(C2Oc3cc(-c4cc(=O)c5c(O)cc(O)cc5o4)ccc3OC2/C=C2\C(=O)ON=C2c2ccc(Cl)cc2)ccc1O` (stereo unspecified) was tested, and the Activity (A549 [1]) was “Dose-dependent effect”, the “fold change (FC)” value (A549 [2]) was >3 and the Activity (A549 [3]) was “Active”. For the same compound, the Activity (A549 [4]) was “Active”, the Activity (A549 [5]) was “Active” and the Activity (A-375) was “Active”.

From ChEMBL document CHEMBL4334468, “Exploring Mitochondria-Mediated Intrinsic Apoptosis by New Phytochemical Entities: An Explicit Observation of Cytochrome c Dynamics on Lung and Melanoma Cancer Cells” (J Med Chem, 2019)
